pEC50, pIC50: −log10 of the molar value. Where only a bound is given, the exact number is not on record here.

Series [1] concerns Mus musculus. Nature of the series: Immunosuppressant activity in Balb/C mouse assessed as decrease in circulating CD3+ T cells at 1 mg/kg, po measured after 30 mins by flow cytometric analysis. Type of series: functional, T-cell. Set-up: scale not given: the % may be the effect or the level left. A digest of the protocol:
(§1)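 Oral dosing of BALB/C mice at 0.1, 0.3, 1, 3 or 10 mg/kg. Peripheral blood CD3+ T cells were counted, and the result is expressed as percent decrease of CD3+ cells.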
(A flow cytometer gives signals particle by particle.)

For series [2], the system named is Mus musculus. Briefly: Immunosuppressant activity in Balb/C mouse assessed as decrease in circulating CD3+ T cells at 3 mg/kg, po measured after 30 mins by flow cytometric analysis. Type of series: functional, T-cell. Set-up: scale not given: the % may be the effect or the level left. Put shortly: as §1
The subject of series [3] is Mus musculus. Nature of the series: Immunosuppressant activity in Balb/C mouse assessed as decrease in circulating CD3+ T cells at 10 mg/kg, po measured after 30 mins by flow cytometric analysis. Type of series: functional, T-cell. Set-up: scale not given: the % may be the effect or the level left. A digest of the protocol:
as §1

The nature of series [4]: Cytotoxicity against HLF cells. Type of series: cell-based. Particulars: human, read-out: TC50 (the source's name); call rule not given here. Put shortly: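 Cytotoxicity was determined by the MTT method in HLF cells; TC50 values reported in μM.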
Series [5] concerns Mus musculus. Nature of the series: Immunosuppressant activity in Balb/C mouse assessed as decrease in circulating CD3+ T cells at 0.1 mg/kg, po measured after 30 mins by flow cytometric analysis. Type of series: functional, T-cell. More on the design: scale not given: the % may be the effect or the level left. A digest of the protocol:
as §1

In series [6] the test system is Mus musculus. Nature of the series: Immunosuppressant activity in Balb/C mouse assessed as decrease in circulating CD3+ T cells at 0.3 mg/kg, po measured after 30 mins by flow cytometric analysis. Type of series: functional, T-cell. More on the design: scale not given: the % may be the effect or the level left. A digest of the protocol:
as §1

Series [7] addresses T1, Sphingosine 1-phosphate receptor 1 (Homo sapiens, UniProt P21453). Particulars: UOS2, 3 uM.
Series [8] deals with T1, Sphingosine 1-phosphate receptor 1. Particulars: UOS2, 10 uM.
For series [9] the target is unchanged. Nature of the series: Agonist activity at EGFP-tagged S1P1 receptor expressed in human […] cells assessed as receptor internalization in endosomes after 60 mins. Particulars: for pEC50: read-out: EC50. Type of series: functional, cell-based. A digest of the protocol:
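S1P1 Redistribution assay measuring agonist activity; EC50 values reported in μM.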

The nature of series [10]: Ratio of TC50 for compound to FTY720 for HLF cells. Type of series: ADME, cell-based. Particulars: human.
A further series has as its system S1P1 receptor. Briefly: Therapeutic index, ratio of TC50 for HLF cells to EC50 for S1P1 receptor. Type of series: cell-based. Particulars: human, read-out: TI.
For series [11], the system named is Mus musculus. Briefly: Immunosuppressant activity in po dosed Balb/C mouse assessed as decrease in circulating CD3+ T cells measured after 30 mins by flow cytometric analysis. Type of series: functional, organism-based. Particulars: T-cell. A digest of the protocol: as §1
Series [12] concerns the target T2, Sphingosine 1-phosphate receptor 4 (Homo sapiens, UniProt O95977).
T2 sequence (O95977 whole entry): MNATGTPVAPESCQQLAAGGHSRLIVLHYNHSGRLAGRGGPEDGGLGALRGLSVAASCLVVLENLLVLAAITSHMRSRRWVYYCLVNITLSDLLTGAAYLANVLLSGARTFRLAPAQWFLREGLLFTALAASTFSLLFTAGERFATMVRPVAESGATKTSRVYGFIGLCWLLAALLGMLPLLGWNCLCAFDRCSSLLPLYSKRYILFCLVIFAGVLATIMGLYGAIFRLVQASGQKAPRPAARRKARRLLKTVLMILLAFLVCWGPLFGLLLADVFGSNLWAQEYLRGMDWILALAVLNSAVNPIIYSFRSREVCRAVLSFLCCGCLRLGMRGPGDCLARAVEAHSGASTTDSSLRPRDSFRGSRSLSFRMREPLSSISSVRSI
Briefly: Agonist activity at human S1P4 expressed in CHO cells after 60 mins by [35S]GTPgammaS binding assay. Type of series: functional, cell-based. In general terms: Binding of GTPγS marks nucleotide exchange on a G protein.

T1 sequence (P21453 whole entry): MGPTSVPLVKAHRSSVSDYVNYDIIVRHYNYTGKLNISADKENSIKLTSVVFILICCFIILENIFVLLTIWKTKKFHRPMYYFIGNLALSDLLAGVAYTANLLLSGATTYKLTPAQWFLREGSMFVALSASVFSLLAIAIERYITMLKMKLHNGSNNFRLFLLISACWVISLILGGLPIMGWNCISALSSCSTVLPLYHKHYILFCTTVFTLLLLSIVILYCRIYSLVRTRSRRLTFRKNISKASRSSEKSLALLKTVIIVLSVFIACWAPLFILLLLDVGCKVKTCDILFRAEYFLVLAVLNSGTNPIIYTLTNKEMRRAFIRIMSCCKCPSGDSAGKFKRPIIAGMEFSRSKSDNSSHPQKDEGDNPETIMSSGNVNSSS

What is called Emax is the maximal effect, on the per cent scale that the assay sets. On to `CCCCCCCCc1ccc(CCC(N)(CO)CO)cc1.Cl` [FINGOLIMOD HYDROCHLORIDE], for which the Activity in the series on Mus musculus [1] is 79%; with Mus musculus [2] it was 80.7%; in the series with Mus musculus [3] it was 86.6%; with Mus musculus [5], 9.7%; in the series with Mus musculus [6], 47.2%. For the same compound, the CC50 in series [4] was determined as 3.15 µM. Besides, the Emax in [7] is 37%; in series [8] it was 54%.

As to `Cc1ccccc1COc1ccc(CCC2(C(N)=O)COC(=O)N2)cc1` (stereo unspecified), in series [9] (uos2), the EC50 entry is on record as “Not Active”.

In general, pEC50 refers to the negative decadic logarithm of the EC50, by convention in mol/L. `NC(=O)C1(CCc2ccc(OCCCc3ccccc3)cc2)COC(=O)N1` (stereo unspecified): the negative logarithm of the EC50 (pEC50) in series [9] was 5.44. In addition, the CC50 in [4] is 26.4 µM. Moreover, the results for the selectivity ratio (in series [10]; in the series on S1P1 receptor) were 8 and 7.28, respectively.

As for `NC(=O)C1(CCc2ccc(OCc3ccccc3Cl)cc2)COC(=O)N1` (stereo unspecified), the pEC50 in [9] was below 4.00.

Take `NC(=O)C1(CCc2ccc(OCc3ccc(Cl)cc3)cc2)COC(=O)N1` (stereo unspecified): in series [9], the negative logarithm of the EC50 (pEC50) is 5.96. Moreover, the CC50 in [4] was found to be 27.9 µM. Further, the values for the selectivity ratio (in series [10]; in the series on S1P1 receptor) were 8 and 25.4, respectively.

Regarding `CCCCCCCCOc1ccc(CCC2(C(N)=O)COC(=O)N2)cc1` (stereo unspecified), the Activity with Mus musculus [1] is 20%; in the series with Mus musculus [2], 53%; in the series with Mus musculus [3], 84.3%; in the series with Mus musculus [11], “Dose-dependent effect”; with Mus musculus [6] it was 1.7%. The negative logarithm of the EC50 (pEC50) in [9] is 5.55. Also, in [4], the CC50 amounted to 121 µM. Further, in the series on S1P1 receptor, the selectivity ratio worked out at 42.6.

In general, pIC50 refers to the IC50 on a negative log10 scale, so that one unit is a factor of ten. As for `CCCCCCCCc1ccc(CC[C@](N)(CO)COP(=O)(O)O)cc1` [FTY720-P], the pIC50 in series [12] is 8.66.

In the case of `CC(C)(C)c1ccc(COc2ccc(CCC3(C(N)=O)COC(=O)N3)cc2)cc1` (stereo unspecified), in series [9], the pEC50 was 5.57. In series [4], the CC50 came out at 25.4 µM. Moreover, the figures for the selectivity ratio (in series [10]; with S1P1 receptor) were 8 and 9.35, respectively.

These data come from ChEMBL document CHEMBL1933023, “Novel immunomodulators based on an oxazolin-2-one-4-carboxamide scaffold” (Bioorg Med Chem Lett, 2012).
